Test results published in publication PMC4770456 (Food chemistry, 2016).
Like-named read-outs stand apart in the source and are kept apart here.

Tests used:
[1] = biological target: PARP-1 (Homo sapiens, UniProt P09874); assay: PARP-1 inhibitory assay; type: biochemical
Procedure, shortened: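 Wells were histone-coated overnight at 4°C, blocked, then given activated DNA in PARP-1 and assay buffers. Test compound, diluted in 10% DMSO, was added before PARP-1 enzyme, followed by 1 h at 20°C. After washing, streptavidin-HRP was added (30 min, 20°C), then chemiluminescent substrate, with luminescence read at 410 nm. IC50 from triplicate measurements.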

[2] = biological target: K-Ras (Homo sapiens, UniProt P01116); assay: K-Ras inhibitory assay; type: cell-based; details: for K-Ras (HT-29) IC50: HT-29 cells, EGF 5 ng/ml
Procedure, shortened: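 HT-29 cells in RPMI-1640 with penicillin/streptomycin were exposed to test compound for 3 h at 37°C, 5% CO2. They were then PBS-washed, stimulated with EGF (5 ng/ml, 2 min) and lysed with protease inhibitor. Protein was quantified, and Ras GTPase chemiluminescent ELISA used anti-K-Ras (1:5000, 1 h, room temperature) with HRP secondary and a luminescence read-out. IC50 from triplicate measurements.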

[3] = biological target: NF-κB p65 (Homo sapiens, UniProt Q04206); assay: NF-κB p65 inhibitory assay; type: cell-based
[4] = tested on: HT-29 cells; assay: SRB cytotoxicity assay; type: cell-based, human; details: for EC50: read-out: Cytotoxicity EC50
[5] = read-out: PARP-1 IC50, enzyme assay
[6] = read-out: Cytotoxicity (HT-29) IC50, HT-29 cells, 72 h, SRB

Chain of K-Ras (P01116 1-188 isoform P01116-2): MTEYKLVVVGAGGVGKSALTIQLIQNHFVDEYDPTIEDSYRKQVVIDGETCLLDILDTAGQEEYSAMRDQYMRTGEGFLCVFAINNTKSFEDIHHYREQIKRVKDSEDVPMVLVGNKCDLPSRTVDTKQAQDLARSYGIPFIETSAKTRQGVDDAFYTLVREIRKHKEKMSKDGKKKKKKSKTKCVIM
Chain of NF-κB p65 (Q04206 whole entry): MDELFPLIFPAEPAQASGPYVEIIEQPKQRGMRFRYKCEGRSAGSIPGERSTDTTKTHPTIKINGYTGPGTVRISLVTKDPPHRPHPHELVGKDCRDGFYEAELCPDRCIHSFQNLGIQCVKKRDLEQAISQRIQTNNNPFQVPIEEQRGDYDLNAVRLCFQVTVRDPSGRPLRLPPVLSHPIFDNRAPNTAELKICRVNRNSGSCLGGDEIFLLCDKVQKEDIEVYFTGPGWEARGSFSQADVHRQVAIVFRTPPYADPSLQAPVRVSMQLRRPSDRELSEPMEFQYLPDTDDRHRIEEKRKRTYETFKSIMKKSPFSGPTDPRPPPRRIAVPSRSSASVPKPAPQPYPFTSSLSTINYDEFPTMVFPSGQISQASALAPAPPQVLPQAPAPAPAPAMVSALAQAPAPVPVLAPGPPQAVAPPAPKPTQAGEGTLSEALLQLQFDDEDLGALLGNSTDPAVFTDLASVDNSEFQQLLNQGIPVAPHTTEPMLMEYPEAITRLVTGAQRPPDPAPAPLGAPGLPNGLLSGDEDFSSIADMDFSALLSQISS
Chain of PARP-1 (P09874 whole entry): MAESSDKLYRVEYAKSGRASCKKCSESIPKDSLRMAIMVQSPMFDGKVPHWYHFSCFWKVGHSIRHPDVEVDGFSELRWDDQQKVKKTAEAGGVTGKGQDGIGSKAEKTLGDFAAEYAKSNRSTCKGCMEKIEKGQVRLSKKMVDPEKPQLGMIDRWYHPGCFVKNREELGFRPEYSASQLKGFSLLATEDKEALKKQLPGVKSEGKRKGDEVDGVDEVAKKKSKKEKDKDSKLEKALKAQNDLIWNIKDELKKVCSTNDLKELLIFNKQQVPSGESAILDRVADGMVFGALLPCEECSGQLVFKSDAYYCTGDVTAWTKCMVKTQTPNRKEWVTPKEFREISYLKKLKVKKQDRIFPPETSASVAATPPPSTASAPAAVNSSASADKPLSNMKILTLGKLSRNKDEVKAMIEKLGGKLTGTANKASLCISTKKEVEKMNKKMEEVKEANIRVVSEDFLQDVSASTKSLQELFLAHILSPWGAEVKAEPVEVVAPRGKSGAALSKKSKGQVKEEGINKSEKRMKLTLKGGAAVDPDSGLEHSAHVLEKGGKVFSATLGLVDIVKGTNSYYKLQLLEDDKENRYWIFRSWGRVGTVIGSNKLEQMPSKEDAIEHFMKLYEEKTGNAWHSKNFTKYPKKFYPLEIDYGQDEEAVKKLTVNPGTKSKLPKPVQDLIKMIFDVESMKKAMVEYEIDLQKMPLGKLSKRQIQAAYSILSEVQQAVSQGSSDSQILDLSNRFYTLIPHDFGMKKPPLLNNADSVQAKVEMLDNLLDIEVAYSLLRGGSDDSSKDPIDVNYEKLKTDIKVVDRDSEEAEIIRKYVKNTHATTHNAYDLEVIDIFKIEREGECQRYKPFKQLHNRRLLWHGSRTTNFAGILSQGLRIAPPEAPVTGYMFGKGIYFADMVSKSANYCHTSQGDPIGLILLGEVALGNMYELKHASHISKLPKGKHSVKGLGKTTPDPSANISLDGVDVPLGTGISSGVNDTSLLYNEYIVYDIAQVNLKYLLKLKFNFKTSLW

| Structure (SMILES) | NF-κB (HeLa) IC50 ([3]; p65, HeLa cells, TNFα) | IC50 [1, 5] | K-Ras (HT-29) IC50 [2] | IC50 [4, 6] | EC50 ([4]; HT-29 cells, 72 h, SRB) | also measured |
| --- | --- | --- | --- | --- | --- | --- |
| CC=Cc1cc(OC)cc(C(C)C(O)c2cc(OC)c(OC)c(OC)c2)c1 (centres unmarked) [Compound 1] | Not active |  |  |  |  | IC50 [1]: 3040 nM; IC50 [2]: 10500 nM; NF-κB inhibitory activity (in words) ([3]; HeLa cells): no NF-κB inhibitory activity |
| C=CCc1cc(OC)c(OC(C)C(OC(C)=O)c2ccc(OC)c(OC)c2)c(OC)c1 (stereo not drawn) [Compound 2, benzenemethanol, α-[(1, R)-1-[2,6-dimethoxy-4-(2-propen-1-yl)phenoxy]ethyl]-3,4-dimethoxy-1-acetate] |  | 1 nM | Not active |  |  |  |
| CC(=O)O[C@H]1C(=O)[C@@]2(C)[C@H]([C@H](OC(=O)c3ccccc3)[C@]3(O)C[C@H](OC(=O)[C@H](O)[C@@H](NC(=O)c4ccccc4)c4ccccc4)C(C)=C1C3(C)C)[C@]1(OC(C)=O)CO[C@@H]1C[C@@H]2O [paclitaxel, reference compound] |  |  |  |  |  | EC50 ([4]; Homo sapiens, HT-29, 72 h): 0.5 nM; IC50 ([4]; Homo sapiens, HT-29, read-out: Cytotoxicity (HT-29) IC50): 0.5 nM |

Now from value to compound, other results behind:

| NF-κB (HeLa) IC50 ([3]; p65, HeLa cells, TNFα) | IC50 [1, 5] | K-Ras (HT-29) IC50 [2] | Structure (SMILES) | IC50 [4, 6] | EC50 ([4]; HT-29 cells, 72 h, SRB) | also measured |
| --- | --- | --- | --- | --- | --- | --- |
| Not active | 3110 nM | Not active | C/C=C/c1cc(OC)c2c(c1)C(C)C(c1cc(OC)c(OC)c(OC)c1)O2 (centres unmarked) [Compound 5, benzofuran, 2,3-dihydro-7-methoxy-3-methyl-5-(1E)-1-yl-2-(3,4,5-trimethoxyphenyl)] | 3 nM | 3 nM |  |
|  |  | Not active | C=CCc1cc(OC)c(OC(C)C(OC(C)=O)c2ccc3c(c2)OCO3)c(OC)c1 (stereo not drawn) [Compound 4, 1,3-benzodioxole-5-methanol,α-[1-[2,6-dimethoxy-4-(2-propenyl)phenoxy]ethyl]-acetate] | 24 nM | 24 nM | IC50 ([3]; read-out: NF-κB (HeLa) IC50, p65, HeLa cells, TNFα): 3.4 nM |
